Results reported in PMC11565791 (bioRxiv, 2025).

Legend:
H3K9 methylation states = conditions: faster than H3K9me2 to me3; ref Al-Sady et al. 2013; cited from earlier work
H3K9me0 mononucleosomes = test: Fluorescence polarization, H3K9me0 mononucleosome; type: binding; conditions: Figure 7C, SFigure 10D
Procedure, shortened: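 Reconstituted H3K9me0 mononucleosomes on fluorescein-labelled 601 DNA were fixed at 25 nM. Purified Swi6, either unphosphorylated or co-expressed with casein kinase II catalytic subunits, was titrated at 0–200 μM. Fluorescence polarization was read at ex 485 / em 528 nm and fitted to a Kd equation.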

H3Kc9me3 mononucleosomes = test: Fluorescence polarization, H3Kc9me3; type: binding; conditions: Figure 7C, SFigure 10D
Swi6 oligomerization = test: Glutaraldehyde crosslinking western, oligomerization; type: biochemical; conditions: 0.01% glutaraldehyde, 2 h, room temperature; compared to pSwi6; Figure 7B
Procedure, shortened: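 Purified Swi6 in storage buffer (25 mM HEPES pH 7.5, 100 mM KCl, 10% glycerol, 10 mM βME) was tested at various protein concentrations. It was crosslinked with 0.01% glutaraldehyde for 2 h at room temperature, then quenched with 50 mM Tris pH 7.4. Samples were diluted to 4.2 μM, run on 4–12% Tris-glycine gradient gels and analysed by western blot with fluorescent detection.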

[1] = tested on: Clr4 (H3K9me2 mononucleosome substrate); test: Single turnover H3K9me2 to H3K9me3 conversion by Clr4; type: biochemical, S. pombe; conditions: 5 μM Clr4, 1 mM SAM, 500 nM H3K9me2 nucleosomes, 25°C
Procedure, shortened: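 Purified Clr4 (5 μM) was preincubated for 5 min at 25°C with 1 mM SAM and varying Swi6 concentrations (unphosphorylated or phosphorylated). Reactions were started by adding commercial H3K9me2 nucleosomes to 500 nM. Timepoints were stopped by boiling in Laemmli buffer, run on 18% SDS-PAGE and blotted for H3K9me3 and H4. Signals were quantified against H3K9me3 nucleosome standard curves and fitted to a single exponential rise.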

Clr4: H3K9 methylase of S. pombe
rate of H3K9me0 to me1 and me1 to me2 conversion relative to me2 to me3 (H3K9 methylation states): 10 X

B1: pSwi6^S18/24A: phospho-mutant protein, S18 and S24 mutated to alanines, co-expressed with CKII (protein)
chain: MKKGGVRSYRRSSTSKRAVIDDDAEPELPSMTKEAIASHKADSGSSDNEVESDHESKSSSKKLKENAKEEEGGEEEEEDEYVVEKVLKHRMARKGGGYEYLLKWEGYDDPSDNTWSSEADCSGCKQLIEAYWNEHGGRPEPSKRKRTARPKKPEAKEPSPKSRKTDEDKHDKDSNEKIEDVNEKTIKFADKSQEEFNENGPPSGQPNGHIESDNESKSPSQKESNESEDIQIAETPSNVTPKKKPSPEVPKLPDNRELTVKQVENYDSWEDLVSSIDTIERKDDGTLEIYLTWKNGAISHHPSTITNKKCPQKMLQFYESHLTFRENE
modifications: left off: 6xHis, N-terminal, cleaved
increase in affinity towards H3K9me0 nucleosome versus pSwi6 (H3K9me0 mononucleosomes): 4.5 X
increase in affinity towards H3Kc9me3 nucleosome versus pSwi6 (H3Kc9me3 mononucleosomes): 2.6 X
propensity to oligomerize (Swi6 oligomerization): strongly decreased propensity to oligomerize
effect on conversion of H3K9me2 to H3K9me3 by Clr4 [1]: decrease in tri-methylation
